Calls of active or inactive are those of the source. The calls are words filed in the database; no cut-off is given here.
What was measured:
[1] = Antiproliferative activity against mouse LL/2 cells assessed as cell growth inhibition incubated for 96 hrs by MTT assay; type: functional, Lewis lung carcinoma
HCT-116 = assay: Antiproliferative activity against human HCT-116 cells assessed as cell growth inhibition incubated for 96 hrs by MTT assay; type: functional
A549 = assay: Antiproliferative activity against human A549 cells assessed as cell growth inhibition incubated for 96 hrs by MTT assay; type: functional
MCF7 = assay: Antiproliferative activity against human MCF7 cells assessed as cell growth inhibition incubated for 96 hrs by MTT assay; type: functional
Histone deacetylase 1 [2] = target: T1, Histone deacetylase 1 (Homo sapiens, UniProt Q13547); assay: Inhibition of HDAC1 in human HL-60 cells assessed as increase in Ac-H3 level at 2 uM incubated for 24 hrs by Western blot analysis; type: cell-based
T1 sequence (Q13547 whole entry): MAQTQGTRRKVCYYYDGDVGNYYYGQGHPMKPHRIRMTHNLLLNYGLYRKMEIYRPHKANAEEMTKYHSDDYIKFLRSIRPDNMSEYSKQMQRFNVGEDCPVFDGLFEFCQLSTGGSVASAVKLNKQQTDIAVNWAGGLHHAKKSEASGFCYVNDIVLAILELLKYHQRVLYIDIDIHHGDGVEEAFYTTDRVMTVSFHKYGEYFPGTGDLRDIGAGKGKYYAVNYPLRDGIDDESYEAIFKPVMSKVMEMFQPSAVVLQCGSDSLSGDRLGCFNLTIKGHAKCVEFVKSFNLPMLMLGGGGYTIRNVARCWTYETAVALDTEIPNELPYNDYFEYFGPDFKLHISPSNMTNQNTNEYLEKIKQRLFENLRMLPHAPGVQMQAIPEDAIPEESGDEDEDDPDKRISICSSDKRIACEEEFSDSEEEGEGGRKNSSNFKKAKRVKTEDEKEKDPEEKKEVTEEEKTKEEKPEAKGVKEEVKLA
In short: (§1)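 Compound given to HL-60 cells for 24 h at the stated concentrations, then lysed. Acetyl-histone H3 and acetyl-α-tubulin levels were read by Western blot, with total H3, α-tubulin or β-actin as references.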

HL-60 [3] = assay: Induction of apoptosis in human HL-60 cells assessed as necrotic cells at 40 uM incubated for 24 hrs by propidium iodide and annexin-V FITC staining based FACS analysis (reference value: 0.1 %); type: functional
HL-60 [4] = assay: Induction of apoptosis in human HL-60 cells assessed as necrotic cells at 20 uM incubated for 24 hrs by propidium iodide and annexin-V FITC staining based FACS analysis (reference value: 0.1 %); type: functional
HL-60 [5] = assay: Induction of apoptosis in human HL-60 cells assessed as early apoptotic cells at 20 uM incubated for 24 hrs by propidium iodide and annexin-V FITC staining based FACS analysis (reference value: 2.0 %); type: functional
HL-60 [6] = assay: Induction of apoptosis in human HL-60 cells assessed as late apoptotic cells at 20 uM incubated for 24 hrs by propidium iodide and annexin-V FITC staining based FACS analysis (reference value: 1.7 %); type: functional
HL-60 [7] = assay: Induction of apoptosis in human HL-60 cells assessed as viable cells at 20 uM incubated for 24 hrs by propidium iodide and annexin-V FITC staining based FACS analysis (reference value: 96.3 %); type: functional; conditions: read-out: Activity
HL-60 [8] = assay: Induction of apoptosis in human HL-60 cells assessed as viable cells at 40 uM incubated for 24 hrs by propidium iodide and annexin-V FITC staining based FACS analysis (reference value: 96.3 %); type: functional; conditions: read-out: Activity
HL-60 [9] = assay: Induction of apoptosis in human HL-60 cells assessed as early apoptotic cells at 40 uM incubated for 24 hrs by propidium iodide and annexin-V FITC staining based FACS analysis (reference value: 2.0 %); type: functional
HL-60 [10] = assay: Induction of apoptosis in human HL-60 cells assessed as late apoptotic cells at 40 uM incubated for 24 hrs by propidium iodide and annexin-V FITC staining based FACS analysis (reference value: 1.7 %); type: functional
HL-60 [11] = assay: Growth inhibition of human HL-60 cells after 72 hrs by trypan blue dye based assay; type: functional
In short: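 HL-60 leukemia cells were exposed to compound for 72 h. Growth inhibition is reported as IG50 (half the growth inhibition concentration), as means plus SD of three independent experiments.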

[12] = target: T2, Protein deacetylase HDAC6 (Homo sapiens, UniProt Q9UBN7); assay: Inhibition of recombinant full length C-terminal FLAG-tagged human HDAC6 expressed in baculovirus infected Sf9 cells using Boc-Lys(Ac)-AMC as substrate preincubated for 15 mins followed by substrate addition and measured after 60 mins by fluorescence based assay
T2 sequence (Q9UBN7 whole entry): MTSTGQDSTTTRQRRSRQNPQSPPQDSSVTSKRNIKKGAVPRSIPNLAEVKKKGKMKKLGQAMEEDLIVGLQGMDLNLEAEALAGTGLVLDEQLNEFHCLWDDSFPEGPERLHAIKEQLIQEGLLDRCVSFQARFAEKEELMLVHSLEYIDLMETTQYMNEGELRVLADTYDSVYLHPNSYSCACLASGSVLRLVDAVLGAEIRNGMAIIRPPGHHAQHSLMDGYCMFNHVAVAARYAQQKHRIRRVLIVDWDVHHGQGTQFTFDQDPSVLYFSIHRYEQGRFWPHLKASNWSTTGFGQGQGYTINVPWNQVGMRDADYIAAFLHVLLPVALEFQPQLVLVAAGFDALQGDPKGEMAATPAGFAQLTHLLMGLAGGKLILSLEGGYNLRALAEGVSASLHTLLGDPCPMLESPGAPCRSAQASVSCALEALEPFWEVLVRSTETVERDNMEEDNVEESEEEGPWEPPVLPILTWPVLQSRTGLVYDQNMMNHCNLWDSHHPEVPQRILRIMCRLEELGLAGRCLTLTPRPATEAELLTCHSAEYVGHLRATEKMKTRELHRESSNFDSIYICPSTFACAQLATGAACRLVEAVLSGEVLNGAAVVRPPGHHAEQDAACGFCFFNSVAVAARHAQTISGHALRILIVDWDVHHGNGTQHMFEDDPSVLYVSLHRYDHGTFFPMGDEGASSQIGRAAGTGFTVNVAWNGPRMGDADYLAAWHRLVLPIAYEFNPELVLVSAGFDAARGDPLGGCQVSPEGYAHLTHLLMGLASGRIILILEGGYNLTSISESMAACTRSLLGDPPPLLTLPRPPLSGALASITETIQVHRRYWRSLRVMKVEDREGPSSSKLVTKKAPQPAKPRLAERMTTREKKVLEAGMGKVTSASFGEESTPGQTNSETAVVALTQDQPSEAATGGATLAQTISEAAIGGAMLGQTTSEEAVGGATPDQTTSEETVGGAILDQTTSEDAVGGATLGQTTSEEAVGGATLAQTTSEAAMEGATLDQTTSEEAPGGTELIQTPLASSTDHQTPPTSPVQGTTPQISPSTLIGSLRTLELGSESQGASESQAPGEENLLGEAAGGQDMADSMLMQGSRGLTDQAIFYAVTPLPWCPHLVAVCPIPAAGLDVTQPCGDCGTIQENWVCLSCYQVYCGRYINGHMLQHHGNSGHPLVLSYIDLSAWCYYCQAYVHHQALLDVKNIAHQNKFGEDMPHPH

[13] = target: Histone deacetylase 3/Nuclear receptor corepressor 2 (HDAC3/NCoR2) (Homo sapiens, UniProt O15379); assay: Inhibition of C-terminal His-tagged recombinant human HDAC3 (1 to 428 residues)/N-terminal GST-tagged recombinant human NCoR2 (395 to 489 residues) co-expressed in baculovirus infected Sf9 cells using Boc-Lys(Ac)-AMC as substrate preincubated for 15 mins followed by substrate addition and measured after 60 mins by fluorescence based assay
Chain of Histone deacetylase 3/Nuclear receptor corepressor 2 (HDAC3/NCoR2) (O15379 whole entry, the tested form may be a part): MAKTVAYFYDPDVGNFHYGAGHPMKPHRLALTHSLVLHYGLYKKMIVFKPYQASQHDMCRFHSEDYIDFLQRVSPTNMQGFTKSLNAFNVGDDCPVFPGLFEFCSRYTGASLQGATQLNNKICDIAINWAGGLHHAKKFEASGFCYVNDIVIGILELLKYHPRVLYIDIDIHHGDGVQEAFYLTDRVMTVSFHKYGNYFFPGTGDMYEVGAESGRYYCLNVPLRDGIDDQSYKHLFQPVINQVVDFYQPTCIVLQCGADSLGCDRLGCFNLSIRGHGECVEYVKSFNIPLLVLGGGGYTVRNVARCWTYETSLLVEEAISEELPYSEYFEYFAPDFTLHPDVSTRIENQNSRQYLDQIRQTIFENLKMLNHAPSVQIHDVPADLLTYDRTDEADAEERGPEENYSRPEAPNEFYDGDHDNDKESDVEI
Chain of Histone deacetylase 3/Nuclear receptor corepressor 2 (HDAC3/NCoR2) (Q9Y618 whole entry, further chain, the tested form may be a part): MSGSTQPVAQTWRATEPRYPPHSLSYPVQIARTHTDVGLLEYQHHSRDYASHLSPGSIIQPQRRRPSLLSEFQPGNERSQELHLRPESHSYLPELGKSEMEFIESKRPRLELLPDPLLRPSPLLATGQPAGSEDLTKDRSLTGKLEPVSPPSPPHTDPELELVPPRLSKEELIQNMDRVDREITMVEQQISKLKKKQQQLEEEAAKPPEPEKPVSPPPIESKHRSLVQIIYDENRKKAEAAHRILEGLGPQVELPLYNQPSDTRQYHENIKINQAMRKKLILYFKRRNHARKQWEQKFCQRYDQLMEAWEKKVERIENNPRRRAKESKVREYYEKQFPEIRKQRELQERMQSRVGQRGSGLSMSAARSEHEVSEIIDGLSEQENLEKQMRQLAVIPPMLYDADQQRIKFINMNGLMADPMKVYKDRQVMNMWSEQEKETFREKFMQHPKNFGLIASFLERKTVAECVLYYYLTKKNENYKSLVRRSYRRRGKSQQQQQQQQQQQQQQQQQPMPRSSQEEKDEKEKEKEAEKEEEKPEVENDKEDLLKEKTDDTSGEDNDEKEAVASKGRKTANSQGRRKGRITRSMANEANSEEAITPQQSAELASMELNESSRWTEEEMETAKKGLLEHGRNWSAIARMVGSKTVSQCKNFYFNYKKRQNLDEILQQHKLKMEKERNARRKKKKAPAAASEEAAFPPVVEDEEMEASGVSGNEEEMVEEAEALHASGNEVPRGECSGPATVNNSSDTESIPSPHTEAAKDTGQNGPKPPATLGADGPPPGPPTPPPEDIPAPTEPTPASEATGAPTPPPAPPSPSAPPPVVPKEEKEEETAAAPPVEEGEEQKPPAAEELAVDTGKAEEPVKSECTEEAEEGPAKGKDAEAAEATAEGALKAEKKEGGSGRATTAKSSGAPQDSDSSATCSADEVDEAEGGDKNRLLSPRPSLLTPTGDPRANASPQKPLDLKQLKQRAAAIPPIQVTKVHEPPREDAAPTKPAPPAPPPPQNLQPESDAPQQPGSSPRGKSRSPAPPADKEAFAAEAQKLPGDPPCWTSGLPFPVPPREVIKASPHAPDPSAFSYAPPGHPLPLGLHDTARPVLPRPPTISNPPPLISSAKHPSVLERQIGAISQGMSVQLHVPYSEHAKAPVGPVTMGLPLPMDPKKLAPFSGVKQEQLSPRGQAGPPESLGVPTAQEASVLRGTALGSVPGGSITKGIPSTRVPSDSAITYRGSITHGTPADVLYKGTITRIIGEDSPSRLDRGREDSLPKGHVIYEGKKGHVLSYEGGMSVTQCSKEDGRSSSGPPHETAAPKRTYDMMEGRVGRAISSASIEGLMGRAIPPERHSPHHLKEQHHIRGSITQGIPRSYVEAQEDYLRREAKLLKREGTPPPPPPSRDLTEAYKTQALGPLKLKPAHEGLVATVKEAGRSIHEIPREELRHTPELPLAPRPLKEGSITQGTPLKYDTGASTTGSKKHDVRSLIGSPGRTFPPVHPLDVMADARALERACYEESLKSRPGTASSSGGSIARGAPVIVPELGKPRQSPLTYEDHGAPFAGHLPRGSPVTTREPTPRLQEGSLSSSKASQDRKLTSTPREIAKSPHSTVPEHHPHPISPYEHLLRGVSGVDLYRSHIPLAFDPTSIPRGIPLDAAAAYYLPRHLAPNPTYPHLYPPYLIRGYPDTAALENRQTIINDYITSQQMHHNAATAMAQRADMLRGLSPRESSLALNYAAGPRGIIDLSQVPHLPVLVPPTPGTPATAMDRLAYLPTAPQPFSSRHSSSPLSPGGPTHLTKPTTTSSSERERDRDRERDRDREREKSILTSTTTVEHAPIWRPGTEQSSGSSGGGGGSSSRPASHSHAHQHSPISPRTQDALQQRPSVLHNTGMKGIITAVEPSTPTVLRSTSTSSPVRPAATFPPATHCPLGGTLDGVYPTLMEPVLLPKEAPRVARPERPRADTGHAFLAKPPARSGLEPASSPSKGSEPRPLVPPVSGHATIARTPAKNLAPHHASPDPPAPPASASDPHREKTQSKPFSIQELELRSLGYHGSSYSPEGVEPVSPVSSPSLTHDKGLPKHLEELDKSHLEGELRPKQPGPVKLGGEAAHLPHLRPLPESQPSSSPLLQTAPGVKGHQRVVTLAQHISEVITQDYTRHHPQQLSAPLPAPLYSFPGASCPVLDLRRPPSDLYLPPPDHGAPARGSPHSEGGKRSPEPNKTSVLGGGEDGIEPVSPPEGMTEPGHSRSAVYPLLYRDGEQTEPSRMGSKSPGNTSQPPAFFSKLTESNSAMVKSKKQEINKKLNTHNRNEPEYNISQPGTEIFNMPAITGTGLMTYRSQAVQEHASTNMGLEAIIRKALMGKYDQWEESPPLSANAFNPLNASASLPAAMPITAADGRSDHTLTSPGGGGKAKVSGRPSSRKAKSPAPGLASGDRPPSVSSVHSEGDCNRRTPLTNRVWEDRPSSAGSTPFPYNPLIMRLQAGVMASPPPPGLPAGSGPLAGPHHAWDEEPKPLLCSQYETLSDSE

Histone deacetylase 2 [14] = target: T3, Histone deacetylase 2 (Homo sapiens, UniProt Q92769); assay: Inhibition of recombinant full length C-terminal FLAG-tagged human HDAC2 expressed in baculovirus infected Sf9 cells using Boc-Lys(Ac)-AMC as substrate preincubated for 15 mins followed by substrate addition and measured after 60 mins by fluorescence based assay
T3 sequence (Q92769 whole entry): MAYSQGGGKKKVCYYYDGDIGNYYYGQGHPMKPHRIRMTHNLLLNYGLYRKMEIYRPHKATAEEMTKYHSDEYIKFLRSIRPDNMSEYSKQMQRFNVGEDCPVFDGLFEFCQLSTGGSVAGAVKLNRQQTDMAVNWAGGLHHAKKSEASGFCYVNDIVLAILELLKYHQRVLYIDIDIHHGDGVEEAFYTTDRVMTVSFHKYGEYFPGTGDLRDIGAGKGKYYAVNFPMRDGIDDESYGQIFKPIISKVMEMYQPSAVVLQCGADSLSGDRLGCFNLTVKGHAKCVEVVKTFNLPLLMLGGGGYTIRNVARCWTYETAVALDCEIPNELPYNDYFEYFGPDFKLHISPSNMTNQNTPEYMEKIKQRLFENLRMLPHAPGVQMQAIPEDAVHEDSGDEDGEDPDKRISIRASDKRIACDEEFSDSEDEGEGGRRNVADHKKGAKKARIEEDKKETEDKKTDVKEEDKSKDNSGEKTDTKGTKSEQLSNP

Histone deacetylase 1 [15] = target: T1, Histone deacetylase 1; assay: Inhibition of recombinant full length C-terminal FLAG/His-tagged human HDAC1 expressed in baculovirus infected Sf9 cells using Boc-Lys(Ac)-AMC as substrate preincubated for 15 mins followed by substrate addition and measured after 60 mins by fluorescence based assay
Histone deacetylase 2 [16] = target: T3, Histone deacetylase 2; assay: Inhibition of HDAC2 in human HL-60 cells assessed as increase in Ac-H3 level at 20 uM incubated for 24 hrs by Western blot analysis; type: cell-based; in short: as §1
[17] = target: Histone deacetylase 3 (Homo sapiens) (UniProt O15379); assay: Inhibition of HDAC3 in human HL-60 cells assessed as increase in Ac-H3 level at 20 uM incubated for 24 hrs by Western blot analysis; type: cell-based; in short: as §1
Chain of Histone deacetylase 3 (Homo sapiens) (O15379 whole entry): as the sequence (O15379 whole entry, the tested form may be a part) above

Histone deacetylase 1 [18] = target: T1, Histone deacetylase 1; assay: Inhibition of HDAC1 in human HL-60 cells assessed as increase in Ac-H3 level at 20 uM incubated for 24 hrs by Western blot analysis; type: cell-based; in short: as §1
HL-60 [19] = assay: Induction of apoptosis in human HL-60 cells assessed as necrotic cells at 20 uM incubated for 24 hrs by propidium iodide and annexin-V FITC staining based FACS analysis (reference value: 0.5 %); type: functional
HL-60 [20] = assay: Induction of apoptosis in human HL-60 cells assessed as late apoptotic cells at 20 uM incubated for 24 hrs by propidium iodide and annexin-V FITC staining based FACS analysis (reference value: 3.7 %); type: functional
HL-60 [21] = assay: Induction of apoptosis in human HL-60 cells assessed as early apoptotic cells at 20 uM incubated for 24 hrs by propidium iodide and annexin-V FITC staining based FACS analysis (reference value: […]); type: functional
HL-60 [22] = assay: Induction of apoptosis in human HL-60 cells assessed as viable cells at 20 uM incubated for 24 hrs by propidium iodide and annexin-V FITC staining based FACS analysis (reference value: 93.9 %); type: functional; conditions: read-out: Activity

| SMILES | IG50 (HL-60 [11]) [µM] | IC50 [12] [µM] | IC50 [13] [µM] | IC50 (Histone deacetylase 2 [14]) [µM] | IC50 (Histone deacetylase 1 [15]) [µM] | other results |
| --- | --- | --- | --- | --- | --- | --- |
| Nc1cc(F)ccc1NC(=O)/C=C/c1cnn(C/C=C/c2ccccc2)c1 | 6.1 | – | – | – | – | IG50 [1]: 10.8 µM; IG50 (HCT-116): 22 µM; IG50 (A549): 28.3 µM; IG50 (MCF7): 30 µM; inhibition (Histone deacetylase 1 [2]): inactive; Activity (HL-60 [3]): 2.9%; Activity (HL-60 [4]): 0.5%; Activity (HL-60 [5]): 3%; Activity (HL-60 [6]): 7.2%; viability at 20 µM (HL-60 [7]): 89.3%; viability at 40 µM (HL-60 [8]): 75.1%; Activity (HL-60 [9]): 4.8%; Activity (HL-60 [10]): 17.2% |
| O=C(CCCCNC(=O)/C(Cc1ccc(O)c(Br)c1)=N/O)NO | >40 | 1.29 | 0.249 | > 10 | 0.436 | – |
| O=C(CCCNC(=O)/C(Cc1ccc(O)c(Br)c1)=N/O)NO | >40 | > 10 | > 10 | > 10 | 1.01 | – |
| O=C(O)CCNC(=O)/C(Cc1ccc(O)c(Br)c1)=N/O | – | > 10 | > 10 | > 10 | > 10 | inhibition (Histone deacetylase 2 [16]): inactive; inhibition [17]: inactive; inhibition (Histone deacetylase 1 [18]): inactive; Activity (HL-60 [19]): 0.2%; Activity (HL-60 [20]): 3.4%; Activity (HL-60 [21]): 2.2%; viability at 20 µM (HL-60 [22]): 94.2%; GI50 (HL-60 [11]; Homo sapiens, HL-60): 11.8 µM |
| Nc1ccccc1NC(=O)CNC(=O)/C(Cc1ccc(O)c(Br)c1)=N/O | >40 | > 10 | > 10 | > 10 | > 10 | – |
| Nc1ccccc1NC(=O)CCCNC(=O)/C(Cc1ccc(O)c(Br)c1)=N/O | >40 | > 10 | 1.83 | > 10 | > 10 | – |

Source: ChEMBL document CHEMBL4673384, “Studying Histone Deacetylase Inhibition and Apoptosis Induction of Psammaplin A Monomers with Modified Thiol Group” (ACS Med Chem Lett, 2021)
